ChEMBL document CHEMBL1781935, “Amberlite-IRA-402 (OH) ion exchange resin mediated synthesis of indolizines, pyrrolo [1,2-a] quinolines and isoquinolines: antibacterial and antifungal evaluation of the products” (2011)
≈ marks a conversion by molar mass, not a printed value. Calls of active or inactive are those of the source. No cut-off for these calls is given here.

Columns and labels:
Cryptococcus neoformans = experiment: Antifungal activity against […] after 96 hrs; format: functional
How it was run: (§1)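 Clinical isolates grown on Sabouraud dextrose agar at 28 °C. MIC was set by broth dilution in Sabouraud dextrose broth (0.1 ml of 2 × 10^5 spores/ml, 1–1500 µg/ml) or by agar dilution (2 × 10^5 spores/spot), with an antibiotic control, at 28 °C for 96 h. The lowest concentration with no visible growth was taken.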

Aspergillus niger = experiment: Antifungal activity against Aspergillus niger after 96 hrs; format: functional; how it was run: as §1
Candida albicans = experiment: Antifungal activity against Candida albicans after 96 hrs; format: functional; how it was run: as §1
Candida tropicalis = experiment: Antifungal activity against Candida tropicalis after 96 hrs; format: functional; how it was run: as §1
Klebsiella pneumoniae [1] = experiment: Antibacterial activity against Klebsiella pneumoniae isolate J/1/4 at 1 to 1000 ug/ml after overnight incubation by disc diffusion method; format: functional
How it was run: (§2)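 Disc diffusion on Mueller-Hinton agar. Plates seeded with 0.1 ml bacterial suspension (2 × 10^6 cfu/ml). Sterile 6 mm paper discs were impregnated with compound solutions at 1–1000 µg/ml and incubated at 37 °C overnight. Read-out was the diameter of the clear inhibition zone. Stocks were 1 mg/ml in 4% Tween 80 or 4% propylene glycol.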

Bacillus subtilis [2] = experiment: Antibacterial activity against Bacillus subtilis UC564 at 1 to 1000 ug/ml after overnight incubation by disc diffusion method; format: functional; how it was run: as §2
Enterococcus faecalis [3] = experiment: Antibacterial activity against Streptococcus faecalis isolate 29212; format: functional
How it was run: (§3)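 MIC by broth and agar dilution. Broth: 0.1 ml suspension (2 × 10^6 cfu/ml) in Mueller-Hinton broth with test drug at 1–1000 µg/ml, 37 °C overnight. Agar: serial drug dilutions in Mueller-Hinton agar, spot-inoculated with 2 × 10^6 cfu/spot, 37 °C for 24 h. MIC was the lowest concentration with no visible growth. Antibiotic controls were included.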

Staphylococcus aureus [4] = experiment: Antibacterial activity against Staphylococcus aureus ATCC 25923 at 10 to 80 ug/ml after overnight incubation by broth dilution method; format: functional, organism-based
How it was run: (§4)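 Bactericidal testing with double-fold drug dilutions in Mueller-Hinton broth. Tubes inoculated with 1 ml suspension (2 × 10^6 cfu/ml) and shaken at 200 rpm at 37 °C for 24 h. Drug was added at mid-logarithmic growth. Viable colony counts were taken from 1.0 ml aliquots plated on nutrient agar.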

Vibrio parahaemolyticus [5] = experiment: Antibacterial activity against Vibrio parahaemolyticus isolate 72016 at 1 to 1000 ug/ml after overnight incubation by disc diffusion method; format: functional; how it was run: as §2
Shigella dysenteriae [6] = experiment: Antibacterial activity against Shigella dysenteriae isolate 3 at 1 to 1000 ug/ml after overnight incubation by disc diffusion method; format: functional
Bacillus subtilis [7] = experiment: Antibacterial activity against Bacillus subtilis UC564; format: functional; how it was run: as §3
Micrococcus luteus [8] = experiment: Antibacterial activity against Micrococcus luteus AGD1 at 1 to 1000 ug/ml after overnight incubation by disc diffusion method; format: functional; how it was run: as §2
Salmonella typhimurium [9] = experiment: Antibacterial activity against Salmonella Typhimurium isolate 11; format: functional, Salmonella enterica subsp. enterica serovar Typhimurium; conditions: Salmonella enterica; how it was run: as §3
Vibrio parahaemolyticus [10] = experiment: Antibacterial activity against Vibrio parahaemolyticus isolate 72016; format: functional; how it was run: as §3
Pseudomonas aeruginosa [11] = experiment: Antibacterial activity against Pseudomonas aeruginosa ATCC 27853; format: functional; how it was run: as §3
Escherichia coli [12] = experiment: Antibacterial activity against Escherichia coli ATCC 25938; format: functional; how it was run: as §3
Pseudomonas aeruginosa [13] = experiment: Antibacterial activity against Pseudomonas aeruginosa ATCC 27853 at 1 to 1000 ug/ml after overnight incubation by disc diffusion method; format: functional; how it was run: as §2
Shigella flexneri [14] = experiment: Antibacterial activity against Shigella flexneri DN13 at 1 to 1000 ug/ml after overnight incubation by disc diffusion method; format: functional; how it was run: as §2
Escherichia coli [15] = experiment: Antibacterial activity against Escherichia coli ATCC 25938 at 1 to 1000 ug/ml after overnight incubation by disc diffusion method; format: functional; how it was run: as §2
Vibrio cholerae [16] = experiment: Antibacterial activity against Vibrio cholerae isolate 7201 at 1 to 1000 ug/ml after overnight incubation by disc diffusion method; format: functional
Staphylococcus aureus [17] = experiment: Antibacterial activity against Staphylococcus aureus ATCC 25923; format: functional; how it was run: as §3
Pseudomonas aeruginosa [18] = experiment: Antibacterial activity against Pseudomonas aeruginosa ATCC 27853 at 10 to 80 ug/ml after overnight incubation by broth dilution method; format: functional, organism-based; how it was run: as §4
Vibrio cholerae [19] = experiment: Antibacterial activity against Vibrio cholerae isolate 720 at 1 to 1000 ug/ml after overnight incubation by disc diffusion method; format: functional
Micrococcus luteus [20] = experiment: Antibacterial activity against Micrococcus luteus AGD1; format: functional; how it was run: as §3
Klebsiella pneumoniae [21] = experiment: Antibacterial activity against Klebsiella pneumoniae isolate J/1/4; format: functional; how it was run: as §3
Salmonella typhi [22] = experiment: Antibacterial activity against Salmonella typhi DIRW at 1 to 1000 ug/ml after overnight incubation by disc diffusion method; format: functional; conditions: Salmonella enterica subsp. enterica serovar Typhi
Bacillus subtilis [23] = experiment: Antibacterial activity against Bacillus subtilis UC564 at 10 to 80 ug/ml after overnight incubation by broth dilution method; format: functional, organism-based; how it was run: as §4
Escherichia coli [24] = experiment: Antibacterial activity against Escherichia coli ATCC 25938 at 10 to 80 ug/ml after overnight incubation by broth dilution method; format: functional, organism-based; how it was run: as §4
Shigella flexneri [25] = experiment: Antibacterial activity against Shigella flexneri DN13; format: functional; how it was run: as §3
Shigella dysenteriae [26] = experiment: Antibacterial activity against Shigella dysenteriae isolate 3; format: functional
Salmonella typhimurium [27] = experiment: Antibacterial activity against Salmonella Typhimurium isolate 11 at 1 to 1000 ug/ml after overnight incubation by disc diffusion method; format: functional, organism-based; conditions: Salmonella enterica subsp. enterica serovar Typhimurium; how it was run: as §2
Staphylococcus aureus [28] = experiment: Antibacterial activity against Staphylococcus aureus ATCC 25923 at 1 to 1000 ug/ml after overnight incubation by disc diffusion method; format: functional; how it was run: as §2
Vibrio cholerae [29] = experiment: Antibacterial activity against Vibrio cholerae isolate 7201; format: functional
Enterococcus faecalis [30] = experiment: Antibacterial activity against Enterococcus faecalis isolate 29212 at 1 to 1000 ug/ml after overnight incubation by disc diffusion method; format: functional; how it was run: as §2
Shigella dysenteriae [31] = experiment: Antibacterial activity against Shigella dysenteriae isolate 3 at 10 to 80 ug/ml after overnight incubation by broth dilution method; format: functional, organism-based
Vibrio cholerae [32] = experiment: Antibacterial activity against Vibrio cholerae isolate 7201 at 10 to 80 ug/ml after overnight incubation by broth dilution method; format: functional, organism-based
Salmonella typhi [33] = experiment: Antibacterial activity against Salmonella typhi DIRW; format: functional, Salmonella enterica subsp. enterica serovar Typhi; conditions: Salmonella enterica

OC(Cn1cncn1)(Cn1cncn1)c1ccc(F)cc1F [FLUCONAZOLE]
MIC (Cryptococcus neoformans): 8 µg/mL (≈ 26.1 µM) | MIC (Aspergillus niger): 10 µg/mL (≈ 32.7 µM) | MIC (Candida albicans): 4 µg/mL (≈ 13.1 µM) | MIC (Candida tropicalis): 8 µg/mL (≈ 26.1 µM)

CCOC(=O)c1c(C(=O)OCC)c2ccc3ccccc3n2c1C(=O)c1ccccc1
diameter of the inhibition zone (DIZ) (Klebsiella pneumoniae [1]): 8.6 mm | diameter of the inhibition zone (DIZ) (Bacillus subtilis [2]): 10 mm | MIC (Enterococcus faecalis [3]): 500 µg/mL (≈ 1200 µM) | Activity (Staphylococcus aureus [4]): Active | diameter of the inhibition zone (DIZ) (Vibrio parahaemolyticus [5]): 9.3 mm | diameter of the inhibition zone (DIZ) (Shigella dysenteriae [6]): 11.1 mm | MIC (Bacillus subtilis [7]): 16 µg/mL (≈ 38.5 µM) | diameter of the inhibition zone (DIZ) (Micrococcus luteus [8]): inactive | MIC (Salmonella typhimurium [9]): > 500 µg/mL | MIC (Vibrio parahaemolyticus [10]): 64 µg/mL (≈ 154 µM) | MIC (Pseudomonas aeruginosa [11]): 32 µg/mL (≈ 77 µM) | MIC (Escherichia coli [12]): > 500 µg/mL | diameter of the inhibition zone (DIZ) (Pseudomonas aeruginosa [13]): 9.7 mm | diameter of the inhibition zone (DIZ) (Shigella flexneri [14]): inactive | diameter of the inhibition zone (DIZ) (Escherichia coli [15]): 8.1 mm | diameter of the inhibition zone (DIZ) (Vibrio cholerae [16]): 7.7 mm | MIC (Staphylococcus aureus [17]): 64 µg/mL (≈ 154 µM) | Activity (Pseudomonas aeruginosa [18]): Active | diameter of the inhibition zone (DIZ) (Vibrio cholerae [19]): 7.7 mm | MIC (Micrococcus luteus [20]): 500 µg/mL (≈ 1200 µM) | MIC (Klebsiella pneumoniae [21]): 256 µg/mL (≈ 616 µM) | diameter of the inhibition zone (DIZ) (Salmonella typhi [22]): inactive | Activity (Bacillus subtilis [23]): Active | Activity (Escherichia coli [24]): Active | MIC (Shigella flexneri [25]): > 500 µg/mL | MIC (Shigella dysenteriae [26]): 32 µg/mL (≈ 77 µM) | diameter of the inhibition zone (DIZ) (Salmonella typhimurium [27]): inactive | diameter of the inhibition zone (DIZ) (Staphylococcus aureus [28]): 10.2 mm | MIC (Vibrio cholerae [29]): 128 µg/mL (≈ 308 µM) | diameter of the inhibition zone (DIZ) (Enterococcus faecalis [30]): inactive | Activity (Shigella dysenteriae [31]): Active | Activity (Vibrio cholerae [32]): Active | MIC (Salmonella typhi [33]): 500 µg/mL (≈ 1200 µM)
